In the library only some 3.1% were active in any assay of this set; here they are far more common.
KCNK9 inh – blocks the human KCNK9 two-pore domain potassium channel; B-score at 10 µM; HEK293 KCNK9, FluxOR thallium flux fluorescence; active compounds read low; AID 488922; 310,000 compounds, 1.2% hits; Q9NPC2;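 active = ratio B-score over 3 SD below the library mean, with starting fluorescence within 5 SD of its mean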;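 note: negative B-score means less thallium flux so channel inhibition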
KCNQ1 pot – human KCNQ1 channel potentiation or activation. P51787. CHO-K1 KCNQ1, thallium flux FluxOR fluorescence; active compounds read high. B-score at 10 µM. 310,000 compounds, 0.35% hits;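 active = fluorescence ratio B-score, a plate-corrected score, at least three library SD, with initial intensity B-score within 5 SD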
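Test system: CHO-K1 cells stably expressing KCNQ1 / Medium: assay buffer / Also added: depolarizing K+/Tl+ stimulus, K2SO4 and Tl2SO4 each 12.5 mM in 5x stock / Incubation: 90 min dye loading and 20 min compound exposure, both at room temperature / Signal: thallium influx via FluxOR fluorescence, kinetic imaging / Evaluation: B score of baseline-normalized fluorescence ratio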
KCNK3 inh – human KCNK3 channel inhibition, primary screen | O14649 | CHO-KCNK3 thallium flux, FluxOR fluorescence; active compounds read low | B-score at 10 µM | 340,000 compounds, 0.84% hits;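 active = B-score under library mean minus 4 SD, starting fluorescence ratio at most library mean plus 5 SD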;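 note: more negative B-score means stronger inhibition of thallium flux through KCNK3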
KCNQ1 block – blocks the human KCNQ1 potassium channel. P51787. CHO-K1 KCNQ1, FluxOR thallium flux fluorescence; active compounds read high. B-score at 10 µM. 310,000 compounds, 1.3% hits;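 active = compounds whose thallium flux B-score, printed positive for inhibition, exceeds three library SD while starting fluorescence stays within three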;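 note: channel opened by potassium depolarization with thallium stimulus after 20 min compound exposure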
hERG rescue – compounds protecting human hERG from proarrhythmic drug block | AID 1511 | CHO-hERG, FluxOR thallium flux, dofetilide IC70 present | Q12809 | activation (rescue from dofetilide block), less the hit threshold, % at 10 µM | 310,000 compounds, 0.51% hits;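 active = activation above the mean of controls blocked by dofetilide plus 5 SD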;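 note: thallium influx through hERG after potassium depolarization seen as dye fluorescence rise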
KCNQ1 block val – confirmation of human KCNQ1 potassium channel inhibitors. 1,600 compounds, 93% hits. inhibition, % at 10 µM. shares compounds with KCNQ1 block. KCNQ1 cell line, FluxOR thallium flux fluorescence;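 active = primary screen active, with duplicate mean exceeding buffer control mean plus 3 SD of buffer wells, cut at about 28% in these data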
CHO Tl flux – activity in parental CHO cells lacking KCNQ1; shares compounds with KCNQ1 block; parental CHO-K1, FluxOR thallium flux fluorescence ratio; active compounds read low; zero means no signal rise above baseline; fluorescence ratio (Tl flux) at 10 µM; 1,600 compounds, 21% hits; AID 588366;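 active = mean of duplicate thallium-flux fluorescence ratios in parental host cells more than 5 SD below the buffer control mean, cut at about 0.38 in these data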;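 note: ratio is peak minus minimum fluorescence divided by baseline fluorescence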
KCNQ1 ephys val – blocks human KCNQ1 current in automated patch clamp. shares compounds with KCNQ1 block. KCNQ1-CHO cells. calls only at 10 µM. 490 compounds, 20% hits. AID 624120;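 active = KCNQ1 current drop exceeding 3 SD of negative control wells, seen in both duplicate runs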;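 note: steady state current during a 2 s step from -80 to +40 mV; negative values mean current inhibition and positive values mean potentiation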
KCNQ2 inh – selectivity of KCNQ1 inhibitors: inhibition of rat KCNQ2 channel; shares compounds with KCNQ1 block; KCNQ2 cells, FluxOR thallium flux fluorescence; inhibition, % at 10 µM; 1,600 compounds, 71% hits; AID 651746;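 active = mean percent inhibition of the KCNQ2 thallium signal more than 5 SD above the buffer-only control wells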;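 note: KCNQ2 expressed in CHO cells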
KCNQ1-KCNE1 inh – KCNQ1 inhibitor that also blocks human KCNQ1/KCNE1 channel; AID 652147; KCNQ1/KCNE1 cells, FluxOR thallium flux fluorescence; shares compounds with KCNQ1 block; 1,600 compounds, 77% hits; inhibition, % at 10 µM;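 active = mean percent inhibition of duplicate wells above the buffer-only control mean plus 3 SD of those controls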
Target sequence (P51787 whole entry, looked up): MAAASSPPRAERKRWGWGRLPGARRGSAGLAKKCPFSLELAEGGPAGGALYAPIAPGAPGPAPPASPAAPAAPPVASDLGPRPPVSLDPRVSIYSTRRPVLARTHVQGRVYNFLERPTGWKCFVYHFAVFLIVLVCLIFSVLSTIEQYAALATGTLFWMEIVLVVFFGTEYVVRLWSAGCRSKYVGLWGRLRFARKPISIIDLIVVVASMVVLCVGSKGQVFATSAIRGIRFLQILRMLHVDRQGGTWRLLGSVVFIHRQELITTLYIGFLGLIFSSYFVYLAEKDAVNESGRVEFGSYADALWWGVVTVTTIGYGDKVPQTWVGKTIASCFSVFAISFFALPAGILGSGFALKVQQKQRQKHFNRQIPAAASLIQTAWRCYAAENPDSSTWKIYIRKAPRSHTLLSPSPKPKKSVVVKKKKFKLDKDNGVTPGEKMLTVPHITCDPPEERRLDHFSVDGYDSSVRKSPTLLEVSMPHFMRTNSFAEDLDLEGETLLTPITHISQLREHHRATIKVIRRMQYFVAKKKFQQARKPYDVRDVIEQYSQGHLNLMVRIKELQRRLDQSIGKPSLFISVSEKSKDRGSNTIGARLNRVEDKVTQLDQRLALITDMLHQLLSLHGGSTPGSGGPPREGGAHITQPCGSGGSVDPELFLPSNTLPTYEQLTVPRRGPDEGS
KCNK9 block conf – human KCNK9 inhibitor confirmation; 4,900 compounds, 43% hits; inhibition, % at 10 µM; shares compounds with KCNK9 inh; HEK293 KCNK9 cells, FluxOR thallium flux fluorescence;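 active = thallium signal inhibited by more than 5 SD of the compound-free buffer control wells, on both duplicate plates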
Kir2-1 spec – selectivity of KCNK9 modulators against mouse Kir2.1; Kir2.1 cells, FluxOR thallium flux fluorescence; 4,900 compounds, 4% hits; shares compounds with KCNK9 inh; inhibition, % at 10 µM; AID 492993;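 active = thallium signal drop more than 5 SD beyond the mean of the no-compound control wells, seen in both duplicate plates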;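 note: signal is fluorescence rise after thallium addition divided by baseline fluorescence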
KCNK9 uninduced – non-induced cell nonspecific activity of KCNK9 modulators. shares compounds with KCNK9 inh. inhibition, % at 10 µM. AID 492997. 4,900 compounds, 40% hits. non-induced KCNK9-HEK293, FluxOR thallium flux;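 active = thallium signal drop beyond 5 SD of the untreated control mean, on both duplicate plates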
KCNK3 confirm – confirmation of human KCNK3 two-pore domain potassium channel inhibitors | 2,400 compounds, 99% hits | CHO-KCNK3 thallium flux, FluxOR fluorescence; 0% buffer, 100% carvedilol maximal block | shares compounds with KCNK3 inh | ratio percent of control, % at 10 µM;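 active = ratio percent of control, averaged over triplicates, above buffer control mean plus 5 SD, cut at about 64% in these data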;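 note: ratio is the fluorescence rise from min to max over baseline after thallium stimulus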
KCNK3 noninduced – activity in cells without induced KCNK3 expression; shares compounds with KCNK3 inh; AID 651747; non-induced KCNK3 parental cells, FluxOR thallium flux; active compounds read low; thallium flux ratio (lower = more inhibition) at 10 µM; 2,400 compounds, 40% hits;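 active = thallium flux ratio, averaged over three wells, more than 5 SD below the buffer control mean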;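 note: host cells are CHO cells without KCNK3 induction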
Hits are given with their value; 0 = inactive; - = no result shown; + = active, no number.

SMILES | KCNK9 inh | KCNQ1 pot | KCNK3 inh | KCNQ1 block | hERG rescue | KCNQ1 block val | CHO Tl flux | KCNQ2 inh | KCNQ1-KCNE1 inh | KCNK3 confirm | KCNK3 noninduced | others
Oc1ccccc1N1CCN(c2ncnc3scc(-c4ccc(F)cc4)c23)CC1 | 0 | 0 | -9.6 | 9 | 0 | 121 | 0.37 | 63% | 151% | 115 | 0.12
S=c1[nH]nc(C2COc3ccccc3O2)o1 (stereo unspecified) | 0 | 0 | 0 | 0 | 0 | - | - | - | - | - | -
CCOC(=O)Nc1nc(-c2ccccc2)c(C(=O)c2ccc(Cl)cc2)s1 | -15 | 0 | -8.7 | 7 | 0 | 98 | 0.36 | 94% | 171% | 125 | 0.16 | KCNK9 block conf=40%;Kir2-1 spec=0;KCNK9 uninduced=42%
CCc1nnc(SCC(=O)Nc2ccc(NC(C)=O)cc2)n1-n1cccc1 | 0 | 0 | 0 | 0 | 0 | - | - | - | - | - | -
COc1cccc(NC(=O)Nc2ccc3c(c2)N(C)C(=O)CS3)c1 | 0 | 0 | -11 | 6 | 0 | 114 | 0.36 | 114% | + | 119 | 0
CC(C)(C)c1cc(C(=O)NCc2cc(F)cc3c2OCOC3)n(Cc2ccccc2)n1 | -7.9 | 0 | -12 | 9 | 0 | 134 | 0.37 | 101% | 198% | 135 | 0.13
CCOc1ccccc1N1CCN(c2ncnc3scc(-c4ccc(OC)cc4)c23)CC1 | -6.8 | 0 | -9.4 | 8 | 0 | 142 | 0.35 | 141% | 174% | 140 | 0.11
COc1cc(NC(=O)c2ccc(S(=O)(=O)N(C)c3ccccc3OC)cc2)cc(OC)c1 | - | - | 0 | - | - | - | - | - | - | - | -
CCOc1ccc(OCC)c(NC(=O)Nc2ccc3c(c2)N(C)C(=O)CS3)c1 | 0 | 0 | -16 | 14 | 0 | 82 | 0 | 90% | 152% | 119 | 0
CCN(CC)S(=O)(=O)c1cccc(C(=O)NC2CCCCC2)c1 | 0 | 0 | 0 | 0 | 0 | - | - | - | - | - | -
CC1CC(C)CN(Cc2nc(N)nc(Nc3ccc4ccccc4c3)n2)C1 (stereo unspecified) | 0 | 0 | 0 | 0 | 0 | - | - | - | - | - | -
CCOC(=O)Cn1nc(-c2ccccc2)c2ccccc2c1=O | 0 | 0 | 0 | 0 | 0 | - | - | - | - | - | -
Cc1nc(N2CCN(c3ccccc3O)CC2)c2c(-c3ccccc3)csc2n1 | 0 | 0 | -9.9 | 18 | 0 | 54 | 0 | 89% | 88% | 116 | 0.11
Cc1cc(Br)ccc1OCC(=O)NNC(=O)Cc1ccccc1 | 0 | 0 | 0 | 0 | 0 | - | - | - | - | - | -
COc1cccc(OCC(=O)Nc2ccncc2)c1 | 0 | 0 | 0 | 0 | 0 | - | - | - | - | - | -
Cc1ccc(C(=O)OCC(=O)Nc2cc(C(C)(C)C)nn2-c2ccccc2)c(O)c1 | 0 | 0 | 0 | 0 | 0 | - | - | - | - | - | -
Cn1c(=O)c2c(SCC(=O)Nc3ccc4c(c3)OCCO4)nc(CC(C)(C)C)nc2n(C)c1=O | 0 | 0 | 0 | 0 | 0 | - | - | - | - | - | - | KCNK9 block conf=0;Kir2-1 spec=0;KCNK9 uninduced=0
O=C(Cn1nc(-c2ccccc2)c2ccccc2c1=O)NCCO | 0 | 0 | 0 | 0 | 0 | - | - | - | - | - | -
COc1cccc(C2c3[nH]c4ccccc4c3CCN2CCCn2cccn2)c1 (stereo unspecified) | 0 | 0 | 0 | 0 | 0 | - | - | - | - | - | -
COc1cccc(NC(=O)Nc2ccc(C(C)(C)C)cc2)c1 | 0 | 0 | -13 | 13 | 0 | 152 | 0.35 | 109% | + | 134 | 0.13
CC(Nc1ccc(Br)cc1)C(=O)Nc1cccc(S(=O)(=O)N2CCOCC2)c1 (stereo unspecified) | - | - | 0 | - | - | - | - | - | - | - | -
O=C(Nc1cccnc1)c1cc(-c2cccc(Br)c2)nc2ccccc12 | -9.2 | 0 | -12 | 15 | 0 | 148 | 0.31 | 130% | 195% | 156 | 0.1 | KCNK9 block conf=0;Kir2-1 spec=0;KCNK9 uninduced=38%
COc1c(Cl)cc(Cl)cc1/C=N/n1cnnc1 | 0 | 0 | 0 | 0 | 0 | - | - | - | - | - | -
O=C(Nc1ccccc1)c1nc[nH]c1C(=O)N1CCN(c2ccccc2)CC1 | - | - | 0 | - | - | - | - | - | - | - | -
O=C(N/N=C/c1cc(Br)c(O)c(Br)c1)c1cc2c(ccc3ccccc32)o1 | 0 | 0 | -11 | 15 | 0 | 160 | 0.32 | 130% | + | 136 | 0.093
SMILES | KCNK9 inh | KCNQ1 pot | KCNK3 inh | KCNQ1 block | hERG rescue | KCNQ1 block val | CHO Tl flux | KCNQ2 inh | KCNQ1-KCNE1 inh | KCNK3 confirm | KCNK3 noninduced | others
CC(C)Cc1nc(N2CCN(C(=O)c3ccco3)CC2)c(C#N)c2c1CCCC2 | -16 | 0 | -10 | 11 | 0 | 116 | 0.32 | 117% | 0 | 66 | 0 | KCNK9 block conf=34%;Kir2-1 spec=0;KCNK9 uninduced=28%
CC(C)c1ccc2c(c1)C1(NN=C(c3ccccc3)S1)C(=O)N2 (stereo unspecified) | 0 | 0 | -12 | 18 | 0 | 68 | 0.35 | 78% | 42% | 138 | 0.095
Cc1cccc(OCC(=O)Nc2ccccc2N2CCCCC2)c1C | -8.4 | 0 | 0 | 9 | 0 | 102 | 0 | 88% | 150% | 110 | 0 | KCNQ1 ephys val=0;KCNK9 block conf=54%;Kir2-1 spec=34%;KCNK9 uninduced=42%
O=C1N=c2ccc(Br)cc2=C1c1sc(=S)n(NS(=O)(=O)c2ccccc2)c1O | 0 | 0 | 0 | 0 | 0 | - | - | - | - | - | - | KCNK9 block conf=0;Kir2-1 spec=0;KCNK9 uninduced=0
CSc1nc(Oc2ccccc2)c2sccc2n1 | 0 | 0 | 0 | 0 | 0 | - | - | - | - | - | -
CC(C)COc1cccc(-c2cc(C(=O)N/N=C/c3ccncc3)c3ccccc3n2)c1 | 0 | 0 | -10 | 14 | 0 | 182 | 0.3 | 125% | + | 118 | 0.096
COC(=O)C1C(c2ccccc2)C(C(=O)OCc2ccco2)C1c1ccccc1 (stereo unspecified) | -8.3 | 0 | -11 | 6 | 0 | 95 | 0.36 | 111% | 164% | 116 | 0.15 | KCNK9 block conf=44%;Kir2-1 spec=0;KCNK9 uninduced=24%

Bioassay records: PubChem BioAssay, Johns Hopkins Ion Channel Center
